From PubChem BioAssay come the findings set out here.

What is called viability is a read-out of living cells in per cent, often relative to untreated cells. The inhibition is the change of the read-out against control, counted positive when it falls.

Calls of active or inactive are those of the source.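 The calls were made as follows, unless noted: active = viability at or under a set limit in both replicates, limit being median viability minus 3 SD (cut at about 48% in these data, passing the limit was not always enough); inconclusive = at or under the limit in just one replicate; inactive = at or above the limit in both replicates.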

Assay [1] is described as follows: HUVEC growth inhibition – cell-based, human, primary screen (AID 575;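 active = viability at or below 30% in both replicate assays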;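 also: 100% = median of untreated cell wells with 0.1% DMSO on each plate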). To be noted: HUVEC proliferation, CellTiter-Glo luminescence, 72 h; at 10 µM; stronger effect = lower value. The method, boiled down: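 Test system: primary human umbilical vein endothelial cells; medium: endothelial basal medium with 2% FBS plus growth supplements; dosing: 10 µM compound only; times: 72 h treatment at 37 °C; signal: CTG luminescence; read-out: % viability relative to median vehicle-well signal on each plate; control set: vehicle and MePR control wells; plate: 384-well, collagen-coated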

A short description of assay [2]: H69AR cell proliferation blockers – human, duplicate replicates, primary screen (AID 580).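 Also: 100% = mean luminescence of untreated wells and 0% = no signal.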 To be noted: H69AR lung tumor cells viability, ATP luminescence, 72 h; at 10 µM; stronger effect = lower value.
Assay [3] is described as follows: MRP1 drug-resistance reversers in H69AR cells – cell-based, doxorubicin co-treatment, pilot screen (AID 601;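 active = viability loss from added drug above about 55%, and viability with drug at most 40%, in both replicates, limit read from the data, passing the limit was not always enough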). To be noted: CellTiter-Glo, 72 h, at 10 µM; for differential viability (reversal): stronger effect = higher value.
The nature of assay [4]: yeast transport mutant growth inhibition pilot in 384-well plates, post-Golgi transport modulator project (AID 636; in the data active = inhibition above about 31%). To be noted: absorbance 615 nm, about 18 h, stronger effect = higher value.
Assay [5] can be described thus: growth suppression of yeast trafficking mutant, preliminary HTS, modulators of trafficking downstream of Golgi apparatus project, 1536-format plate, OD 615 nm (AID 637; in the data active = inhibition above about 30%). To be noted: yeast transport mutant growth, absorbance 615 nm, 18 h; stronger effect = higher value.
The mark [6] stands for this setting: H69AR cells + 2 uM doxorubicin, measured here: viability with 2 uM doxorubicin, stronger effect = lower value.
Setting [7] is: H69AR cells, compound alone cytotoxicity.

As for `Cc1ccc(-c2nnnn2CS(=O)(=O)c2ccccc2)cc1`, the viability in assay [1] is 86.7% (inactive); in assay [2] it was 96.4% (inactive); in assay [3] (setting [6]), 91.1%; in assay [3] (setting [7]), 96.4%. Further, in assay [3] (H69AR cells + 2 uM doxorubicin), the differential viability (reversal) is 5.26% (inactive). In addition, the inhibition in assay [4] was -2.08% (inactive); in assay [5], -2.22% (inactive).

With `Cc1nn(Cc2ccccc2Cl)c(C)c1NC(=O)C1C2CCC(O2)C1C(=O)O` (stereo not given), the viability is 93.8% (inactive) in assay [1], 90.9% (inactive) in assay [2], 87.8% in assay [3] (setting [6]) and 90.9% in assay [3] (setting [7]). In assay [3] (H69AR cells + 2 uM doxorubicin), the differential viability (reversal) was 3.11% (inactive). For the same compound, the inhibition in assay [4] was -1.97% (inactive); in assay [5], -7.14% (inactive).

Consider `Cc1nc(NCc2ccccn2)c2ccccc2n1`, for which the viability in assay [1] was 71% (inactive); in assay [2], 104% (inactive); in assay [3] (setting [6]), 87.9%; in assay [3] (setting [7]), 104%. Besides, the differential viability (reversal) in assay [3] (H69AR cells + 2 uM doxorubicin) was 16.4% (inactive). Besides, the inhibition in assay [4] was 2.08% (inactive); in assay [5] it was 2.7% (inactive).

As to `Cc1cccc2cc(C(c3nnnn3C(C)(C)C)N3CCN(C(=O)c4ccco4)CC3)c(=O)[nH]c12` (stereo not given), the viability was 86.4% (inactive) in assay [1], 79.3% (inactive) in assay [2], 83% in assay [3] (setting [6]) and 79.3% in assay [3] (setting [7]). In addition, the differential viability (reversal) in assay [3] (H69AR cells + 2 uM doxorubicin) is -3.69% (inactive). Further, the inhibition is -6.32% (inactive) in assay [4] and 0% (inactive) in assay [5].

`Cc1ccc(Nc2nc(CSc3nnc(-c4cccs4)o3)cs2)cc1`: the viability was 78.7% (inactive) in assay [1], 90.5% (inactive) in assay [2], 92.2% in assay [3] (setting [6]) and 90.5% in assay [3] (setting [7]). Moreover, in assay [3] (H69AR cells + 2 uM doxorubicin), the differential viability (reversal) is -1.67% (inactive). The results for the inhibition in assay [4] and in assay [5] were -4.8% (inactive) and -2.22% (inactive), respectively.

Consider `Cc1cc(C)n(CCCNC(=O)c2ccc(S(=O)(=O)NCc3ccco3)cc2)n1`, for which the viability in assay [1] is 97.6% (inactive); in assay [2], 94.2% (inactive); in assay [3] (setting [6]), 86.9%; in assay [3] (setting [7]), 94.2%. Also, the differential viability (reversal) in assay [3] (H69AR cells + 2 uM doxorubicin) is 7.31% (inactive). The inhibition in assay [4] was -3.77% (inactive); in assay [5], 3.17% (inactive).

In the case of `Cc1ccc(-n2c(-c3ccncc3)nnc2-c2cccs2)cc1`, the viability in assay [1] is 95.2% (inactive); in assay [2], 79.9% (inactive); in assay [3] (setting [6]), 40.6%; in assay [3] (setting [7]) it was 79.9%. Further, in assay [3] (H69AR cells + 2 uM doxorubicin), the differential viability (reversal) was 39.3% (inactive). The inhibition in assay [4] is -6.53% (inactive); in assay [5], 9.37% (inactive).

Turning to `CCCCOc1ccc(C(=O)N2CCC(C)CC2)cc1`, the viability in assay [1] is 111% (inactive); in assay [2] it was 104% (inactive); in assay [3] (setting [6]), 85.7%; in assay [3] (setting [7]), 104%. The differential viability (reversal) in assay [3] (H69AR cells + 2 uM doxorubicin) was 17.9% (inactive). Further, the inhibition in assay [4] was -3.2% (inactive); in assay [5] it was 0.48% (inactive).

Take `Cc1cc(C(=O)N2CCN(C(c3ccccc3)c3ccccc3)CC2)no1`: the viability is 121% (inactive) in assay [1], 89.1% (inactive) in assay [2], 85.7% in assay [3] (setting [6]) and 89.1% in assay [3] (setting [7]). Also, the differential viability (reversal) in assay [3] (H69AR cells + 2 uM doxorubicin) is 3.42% (inactive). The values for the inhibition in assay [4] and in assay [5] were -6.18% (inactive) and 0.16% (inactive), respectively.

As for `Nc1nc(SCc2ccc(Cl)cc2Cl)n[nH]1`, the viability in assay [1] was 85.8% (inactive); in assay [2] it was 92.5% (inactive); in assay [3] (setting [6]), 88.3%; in assay [3] (setting [7]), 92.5%. Also, the differential viability (reversal) in assay [3] (H69AR cells + 2 uM doxorubicin) was 4.17% (inactive). Further, the results for the inhibition in assay [4] and in assay [5] were -7.47% (inactive) and 0.79% (inactive), respectively.

Regarding `COC(=O)c1c(C(=O)OC)n(CCCN)c2ccc(C)cc12`, the viability in assay [1] was 89.1% (inactive); in assay [2], 89.7% (inactive); in assay [3] (setting [6]), 85.3%; in assay [3] (setting [7]) it was 89.7%. In assay [3] (H69AR cells + 2 uM doxorubicin), the differential viability (reversal) is 4.39% (inactive). For the same compound, the inhibition in assay [4] is -0.52% (inactive); in assay [5] it was -1.11% (inactive).

Consider `CN(C)c1nc(N)nc(CSc2nnnn2-c2cccc3ccccc23)n1`, for which the viability in assay [1] was 99.9% (inactive); in assay [2] it was 70.1% (inactive); in assay [3] (setting [6]) it was 73.4%; in assay [3] (setting [7]), 70.1%. Besides, in assay [3] (H69AR cells + 2 uM doxorubicin), the differential viability (reversal) was -3.27% (inactive). Moreover, the inhibition in assay [4] is -6.58% (inactive); in assay [5], 4.13% (inactive).

`COc1ccc(C(=O)CSc2nnc(CNc3ccc(C)cc3C)o2)cc1`: the viability in assay [1] was 86.8% (inactive); in assay [2], 82.2% (inactive); in assay [3] (setting [6]), 81.6%; in assay [3] (setting [7]), 82.2%. Also, the differential viability (reversal) in assay [3] (H69AR cells + 2 uM doxorubicin) is 0.595% (inactive). For the same compound, the values for the inhibition in assay [4] and in assay [5] were -2.76% (inactive) and 1.9% (inactive), respectively.

With `CCOC(=O)C1CCN(C(=O)c2c(-c3c(Cl)cccc3Cl)noc2C)CC1`, the viability is 95.8% (inactive) in assay [1], 84.8% (inactive) in assay [2], 91.1% in assay [3] (setting [6]) and 84.8% in assay [3] (setting [7]). Further, the differential viability (reversal) in assay [3] (H69AR cells + 2 uM doxorubicin) was -6.21% (inactive). Further, the figures for the inhibition in assay [4] and in assay [5] were -2.73% (inactive) and -9.68% (inactive), respectively.

Turning to `O=C1c2ccccc2C(=O)N1CCCCN1CCN(CCCCN2C(=O)c3ccccc3C2=O)CC1`, the viability in assay [1] is 93% (inactive); in assay [2] it was 97.5% (inactive); in assay [3] (setting [6]), 84.8%; in assay [3] (setting [7]), 97.5%. The differential viability (reversal) in assay [3] (H69AR cells + 2 uM doxorubicin) was 12.7% (inactive). The inhibition is -7.33% (inactive) in assay [4] and 6.98% (inactive) in assay [5].

On to `COc1ccc(S(=O)(=O)N2CCN(Cc3ccc(Cl)cc3)CC2)cc1`, for which the viability in assay [1] is 90.7% (inactive); in assay [2] it was 97% (inactive); in assay [3] (setting [6]) it was 90.3%; in assay [3] (setting [7]), 97%. Moreover, in assay [3] (H69AR cells + 2 uM doxorubicin), the differential viability (reversal) was 6.67% (inactive). In addition, the inhibition in assay [4] is -0.4% (inactive); in assay [5], -3.81% (inactive).

Regarding `CCOC(=O)C1CCN(S(=O)(=O)c2cccc(-c3csc(C)n3)c2)CC1`, the viability is 101% (inactive) in assay [1], 90.4% (inactive) in assay [2], 84.5% in assay [3] (setting [6]) and 90.4% in assay [3] (setting [7]). For the same compound, in assay [3] (H69AR cells + 2 uM doxorubicin), the differential viability (reversal) was 5.91% (inactive). The inhibition in assay [4] was -5.2% (inactive); in assay [5] it was 3.81% (inactive).

With `CCOC(=O)c1cccc(NC(=O)CCn2nnc3ccccc32)c1`, the viability in assay [1] was 89.9% (inactive); in assay [2] it was 98.6% (inactive); in assay [3] (setting [6]), 88.9%; in assay [3] (setting [7]) it was 98.6%. Besides, in assay [3] (H69AR cells + 2 uM doxorubicin), the differential viability (reversal) was 9.72% (inactive). Further, the values for the inhibition in assay [4] and in assay [5] were -2.5% (inactive) and 0.48% (inactive), respectively.

On to `CC(C)Cn1cc(C(=O)NCC2CCCO2)c2c3ccccc3n(C)c2c1=O` (stereo not given), for which the viability is 104% (inactive) in assay [1], 89.5% (inactive) in assay [2], 87.8% in assay [3] (setting [6]) and 89.5% in assay [3] (setting [7]). Moreover, the differential viability (reversal) in assay [3] (H69AR cells + 2 uM doxorubicin) is 1.72% (inactive). The inhibition was -2.08% (inactive) in assay [4] and 1.59% (inactive) in assay [5].

Take `c1ccc(CNC2=NCCC2)nc1`: the viability is 102% (inactive) in assay [1], 101% (inactive) in assay [2], 96.8% in assay [3] (setting [6]) and 101% in assay [3] (setting [7]). Also, the differential viability (reversal) in assay [3] (H69AR cells + 2 uM doxorubicin) was 3.93% (inactive). Further, the inhibition in assay [4] was -0.91% (inactive); in assay [5], -7.46% (inactive).
